Data reported in article PMC11253529 (iScience, 2024).
Like-named read-outs stand apart in the source and are kept apart here.

How the values were obtained:
A. flavus ATCC9170 = settings: MHII medium; previously determined values; ref Krämer et al.[35]; cited from earlier work
P. aeruginosa ATCC27853 = settings: MHII medium, previously determined values, ref Krämer et al.[35], cited from earlier work
M. smegmatis ATCC607 = settings: MHII medium; previously determined values; ref Krämer et al.[35]; cited from earlier work
[1] = system: S. aureus (MRSA) ATCC33592; settings: MHII medium; previously determined values; ref Krämer et al.[35]; cited from earlier work
E. coli ATCC35218 = settings: previously determined values, ref Krämer et al.[35], cited from earlier work
intracellular Ca^2+ = experiment: Intracellular Ca2+ induction assay; type: cell-based, human; settings: 2.5 μg/mL; Fluo-8 pre-treated HEK293T cells; fluorescence imaging; n = 3
Method in brief: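 HEK293T cells (2 × 10^4/well, poly-D-lysine plates) were cultured 24 h at 37°C, then loaded with 4 μM Fluo-8-AM in HBSS for 1 h at 37°C and switched to HBSS. After peptide addition, confocal high-content images were taken every second for 20 s. Cells above a fluorescence threshold set from pre-treatment cells were counted against untreated cells. The positive control was 5 μM ionomycin.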

C. albicans FH2173 = settings: MHII medium; previously determined values; ref Krämer et al.[35]; cited from earlier work
pea aphids = settings: feeding assay; cited from earlier work

Substance | MIC, A. flavus ATCC9170 (A. flavus ATCC9170) | MIC, P. aeruginosa ATCC27853 (P. aeruginosa ATCC27853) | MIC, M. smegmatis ATCC607 (M. smegmatis ATCC607) | MIC, S. aureus (MRSA) ATCC33592 [1] | MIC, E. coli ATCC35218, MHC medium (in brackets) (E. coli ATCC35218) | MIC, E. coli ATCC35218, MHII medium (E. coli ATCC35218) | Induction of intracellular Ca^2+ levels (intracellular Ca^2+) | MIC, C. albicans FH2173 (C. albicans FH2173) | MIC, P. aeruginosa ATCC27853 (P. aeruginosa ATCC27853; listed as checacin 1) | Insecticidal activity in aphid feeding assays (pea aphids)
FFGAIAKLAMK [Checacin 1^1−11] | >50 µM | >50 µM | >50 µM | >50 µM | >50 (>50) μM | >50 (>50) μM | the only exceptions | >50 µM | – | –
FLPAIYKQIQKKRK-Amidation [Checacin 1^12−25] | >50 µM | >50 µM | >50 µM | >50 µM | >50 (>50) μM | >50 (>50) μM | the only exceptions | >50 µM | – | –
FFGAIAKLAMKFLPAIYKQIQ [Checacin 1^1−21] | >50 µM | >50 µM | >50 µM | 12.5 µM | >50 (>50) μM | >50 (>50) μM | – | >50 µM | – | –
FFGAIAKLAMKFLPAIYKQIQKKRK-Amidation [Checacin 1] | 50 µM | 12.5 µM | 25 µM | 1.56 µM | 1.6 µM | – | – | 6.25 µM | inhibited to various degrees | insecticidal activity in aphid feeding assays, but only after 72 h
